Apaf-1 act: activators of human Apaf-1 apoptosome; O14727; Apaf-1 apoptosome caspase-3 activation, DEVD-Rh110 fluorescence; hits give low values; 330,000 compounds, 0.31% hits; AID 489031; activity change, negative = activation, % at 20 µM;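 active means activity change at or below -40% at 20 µM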
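Material: biochemical Apaf-1 apoptosome reconstitution; Medium: 20 mM HEPES buffer, pH 7.5, containing CHAPS and BSA; Reagent: dATP, cytochrome c, and (Z-DEVD)2-Rh110 caspase-3 substrate; Times: 30 min preincubation, 50 min reaction, room temperature; Signal: Rh110 fluorescence, excitation 480 nm, emission 540 nm; Measure: Caspase-3 activity via Apaf-1.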
Rh110 interf act: interferes with Rh110 fluorescence, flagging false Apaf-1 activators | shares compounds with Apaf-1 act | Rh110 fluorescence interference, quenched caspase reaction, Ex480/Em540 | fluorescence interference (activity change), % at 20 µM, hits read low | 980 tested, under 10 active | AID 504616;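 active means mean activity change at or below -40% when tested at 20 µM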
Apaf-1 act conf: confirmation of human Apaf-1 activators; shares compounds with Apaf-1 act; reconstituted apoptosome caspase-3 activity, DEVD-Rh110 fluorescence; hits give low values; activity change, negative = activation, % at 20 µM; 980 compounds, 5% hits; AID 504617;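 active means mean activity change at or below -40%, meaning activation of 40% or more, at 20 µM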
Of the large screens only hits and unclear results are named; the others gave an inactive call (follow-up assays come after a bar, where shown). A selection follows.

NC(=O)CSc1ncc(-c2ccc([N+](=O)[O-])cc2)[nH]1	Apaf-1 act -244 | Rh110 interf act inactive | Apaf-1 act conf inactive
CC(=O)Nc1c(I)c(NC(C)=O)c(I)c(C(=O)O)c1I	none
CCC(CO)Oc1cc(NCc2ccccc2OC)c2ncn(C(C)C)c2c1 (stereo not drawn)	none
CN(C)CCCNC(=O)C(=O)NCC1OCCN1S(=O)(=O)c1cccs1 (stereo not drawn)	none
CCN1CCN(c2ccc(NC(=O)CCc3c(C)nc4c(-c5ccccc5)c(C)nn4c3C)cc2)CC1	none
O=c1[nH]c(N2CCOCC2)cc2ccccc12	none
CN(CC(=O)Nc1ccc(Cl)c(Cl)c1)C(=O)C12CC3CC(CC(C3)C1)C2	Apaf-1 act -86 | Rh110 interf act inactive | Apaf-1 act conf inactive
CC[C@]12c3[nH]c4ccc(OC)cc4c3CCN1C(=O)C(CC(=O)NC/C=C(\C)CCC=C(C)C)C[C@@H]2C(=O)N1CCN(C(=O)c2ccco2)CC1 (stereo partly drawn)	none
O=c1cc(-c2ccc(F)cc2)[nH][nH]1	none
C#CCOCCOCCOCCNc1nc(N2CCN(C(=O)CCCCCCCCCCNC(=O)[C@@H](CCSC)n3cc(CCO)nn3)CC2)nc(N2CCN(C(=O)CCCCCCCCCCNC(=O)[C@H](CO)n3cc(CCCCCN)nn3)CC2)n1	none
Oc1ccc2ccccc2c1CN1CCN(c2ccccc2F)CC1	Apaf-1 act -319 | Rh110 interf act inactive | Apaf-1 act conf inactive
COCC(C)N1C(=O)Cc2c1nc(N)c1c(N)nc(N3CCN(c4ccccc4F)CC3)c(C#N)c21 (stereo not drawn)	none
O=C1C=C(Nc2ccc(F)cc2)c2ccccc2C1=O	none
Fc1ccc(C2=NOC(c3nnc(-c4ccccc4)o3)C2)cc1 (stereo not drawn)	Apaf-1 act -460.5 | Rh110 interf act inactive | Apaf-1 act conf inactive
CN(C)CCCNC(=O)CC1C[C@H](C(=O)N2CCCCC2)[C@@]2(CCc3ccccc3)c3[nH]c4ccccc4c3CCN2C1=O (stereo partly drawn)	none
CCCCCCCCCCCCCCCC[n+]1cccc(C(=O)N(CC)CC)c1	none
CCCCn1nnc(NC(=O)Cc2ccc(Cl)cc2)n1	Apaf-1 act -95 | Rh110 interf act inactive | Apaf-1 act conf inactive
CC(C)COC(=O)c1nnsc1NC(=O)Nc1ccccc1	Apaf-1 act -63.2 | Rh110 interf act inactive | Apaf-1 act conf inactive
COc1ccc2cc3cc(C(=O)NCCCN4CCc5ccccc5C4)sc3nc2c1	none
COc1ccc(CN2C(=O)Cc3c2nc(N)c2c(N)nc(N4CCOCC4)c(C#N)c32)cc1	none
O=C(NCCc1ccccc1)c1ccc2nc(-c3ccco3)c(-c3ccco3)nc2c1	none
Cc1cc(C)c(S(=O)(=O)/N=C2/C=C(SCC(=O)O)C(=O)c3ccccc32)cc1C	none
C[C@@H](CN1CCC[C@H]1CN1C(N)=NC[C@@H]1Cc1ccccc1)N1C[C@@H](Cc2ccccc2)N(CCc2ccc(Cl)c(Cl)c2)C1=N	none
N#CCCN(C(=O)COC(=O)C12CC3CC(CC(O)(C3)C1)C2)c1ccc(F)cc1	none
CCOc1ccc(CCNC(=O)c2ccc3c(=O)[nH]c4c(C(=O)NC(C)C)sc(=S)n4c3c2)cc1	Apaf-1 act -515 | Rh110 interf act inactive | Apaf-1 act conf inactive
CC(C)(C)OC(=O)[C@H](CCCCN)NC(=O)c1[nH]cnc1C(=O)N[C@@H](Cc1ccccc1)C(=O)OCc1ccccc1	none
Cc1ccc(/C=N/NC(=O)C(C)NC(=O)c2ccccc2)cc1 (stereo not drawn)	none
Cc1ccc2c(C)nc(Nc3nc(CSc4nc5ccccc5[nH]4)cc(=O)[nH]3)nc2c1	Apaf-1 act -71 | Rh110 interf act inactive | Apaf-1 act conf inactive
Cc1ccc(-c2nnc(CSc3nnc(COc4cccc5ccccc45)n3-c3ccccc3)o2)cc1	none
N=c1n(Cc2ccccc2)c2ccccc2n1CC(O)COc1ccc(Cl)cc1Cl (stereo not drawn)	none
O=C(N/N=C\c1ccc(-c2ccccc2[N+](=O)[O-])o1)C1COc2ccccc2O1 (stereo not drawn)	none
CCC1(C)NC(=O)N(CC(=O)N2CCC(Cc3ccccc3)CC2)C1=O (stereo not drawn)	none
C#CCOc1ccc(/C=C2/C(=O)N(c3cccc(C(=O)O)c3)N=C2C)cc1OC	none
COC(=O)c1ccc(/C=C2/SC(=S)N(CCCC(=O)Nc3ccc(O)cc3)C2=O)cc1	Apaf-1 act -67 | Rh110 interf act inactive | Apaf-1 act conf inactive
CC(=O)NC1N=C(C)N(c2ccccc2)C1=O (stereo not drawn)	none
Cc1ccc(Oc2nsnc2N2CCOCC2)cc1	Apaf-1 act -105.9 | Rh110 interf act inactive | Apaf-1 act conf inactive
COCCN(Cc1ccccc1)C(=O)c1cccc(S(=O)(=O)N2CCN(c3ccccc3)CC2)c1	none

From PubChem
